pEC50: −log10 of the molar value. Values after ≈ are worked out from the molar mass of the structure shown. Active and inactive are the calls of the source. No cut-off for these calls is given here.

Experimental findings from ChEMBL document CHEMBL4765234 (J Med Chem, 2016) are described below.

Series [1] relates to Mus musculus. The series can be described thus: Hypoglycemic activity in Balb/c mouse assessed as reduction in blood glucose level at 0.03 to 3 mg/kg, po administered 60 mins prior to glucose challenge and measured at 7 to 60 mins by IPGTT. Format: functional, organism-based. The settings on record: dose 0.03-3 mg/kg.
Series [2] deals with T1, Peroxisome proliferator-activated receptor alpha (Homo sapiens) (UniProt Q07869).
T1 sequence (whole entry): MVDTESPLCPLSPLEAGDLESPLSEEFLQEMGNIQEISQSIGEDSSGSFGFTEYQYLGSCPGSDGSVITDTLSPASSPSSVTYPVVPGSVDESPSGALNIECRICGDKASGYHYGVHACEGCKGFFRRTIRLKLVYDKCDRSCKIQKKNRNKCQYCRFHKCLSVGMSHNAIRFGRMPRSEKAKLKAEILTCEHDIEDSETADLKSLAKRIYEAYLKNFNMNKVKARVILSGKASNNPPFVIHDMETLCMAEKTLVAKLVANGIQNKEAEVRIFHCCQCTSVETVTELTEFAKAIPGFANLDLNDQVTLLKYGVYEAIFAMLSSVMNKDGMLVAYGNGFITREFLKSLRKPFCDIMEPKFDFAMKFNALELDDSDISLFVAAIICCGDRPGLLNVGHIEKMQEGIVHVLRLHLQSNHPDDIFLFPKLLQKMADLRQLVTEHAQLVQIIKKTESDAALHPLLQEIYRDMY
The series can be described thus: Agonist activity at human Gal4-fused PPARalpha LBD expressed in African green monkey CV1 cells cotransfected with pRL-SV40 plasmid assessed as maximum efficacy measured after 24 hrs by luciferase reporter gene assay relative to control. It counts as cell-based. The settings on record: CV-1. The method in brief: (§1)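 CV1 African green monkey kidney cells were cotransfected, in DMEM with 5% charcoal-stripped FBS, with two plasmids: an SV40-driven Gal4 DBD–PPARα or PPARδ LBD hybrid, and a 5×Gal4-element firefly luciferase reporter. Cells were replated at 15000/well for 4 h, then exposed to 0.17 nM–10 μM in half-log steps for 24 h. Luciferase was read, normalized to maximum from 10 μM reference agonist, and fit by a 4-parameter model.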

A short description of series [3]: Clearance in human liver microsomes by LC-MS/MS analysis. Format: ADME, Microsome.
A short description of series [4]: Clearance in mouse liver microsomes by LC-MS/MS analysis. Format: ADME, Microsome.
Series [5] is described as follows: Clearance in mouse hepatocytes by LC-MS/MS analysis. Format: ADME, cell-based, Hepatocyte.
Series [6] is described as follows: Drug metabolism in dog hepatocytes assessed as glucuronidation by LC-MS/MS analysis. Format: ADME, cell-based, Canis lupus familiaris, Hepatocyte.
The target in series [7] is RXR alpha/PPAR gamma (Homo sapiens) (UniProt P37231+P19793). The series can be described thus: Agonist activity at human CMV-fused PPARgamma […]/RXRalpha (unknown origin) expressed in African green monkey CV1 cells transfected with luciferase plasmid assessed as maximum efficacy measured after 24 hrs by luciferase reporter gene assay relative to control. It counts as cell-based. The note with it: CV-1. The method in brief: (§2)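 CV1 cells were transfected, in DMEM with 5% charcoal-stripped FBS, with CMV-driven full PPARγ and RXRα plus a 2×PPRE TK-promoter luciferase reporter. After overnight growth, cells were replated at 15000/well for 4 h, then treated with 0.17 nM–10 μM in half-log dilutions for 24 h. Lysate luminescence was expressed as % of the maximum from 10 μM reference PPARγ agonist and fit to a 4-parameter logistic.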

Series [8] addresses T2, RXR alpha/PPAR gamma (Homo sapiens, UniProt P19793+P37231).
T2 sequence (P37231 whole entry): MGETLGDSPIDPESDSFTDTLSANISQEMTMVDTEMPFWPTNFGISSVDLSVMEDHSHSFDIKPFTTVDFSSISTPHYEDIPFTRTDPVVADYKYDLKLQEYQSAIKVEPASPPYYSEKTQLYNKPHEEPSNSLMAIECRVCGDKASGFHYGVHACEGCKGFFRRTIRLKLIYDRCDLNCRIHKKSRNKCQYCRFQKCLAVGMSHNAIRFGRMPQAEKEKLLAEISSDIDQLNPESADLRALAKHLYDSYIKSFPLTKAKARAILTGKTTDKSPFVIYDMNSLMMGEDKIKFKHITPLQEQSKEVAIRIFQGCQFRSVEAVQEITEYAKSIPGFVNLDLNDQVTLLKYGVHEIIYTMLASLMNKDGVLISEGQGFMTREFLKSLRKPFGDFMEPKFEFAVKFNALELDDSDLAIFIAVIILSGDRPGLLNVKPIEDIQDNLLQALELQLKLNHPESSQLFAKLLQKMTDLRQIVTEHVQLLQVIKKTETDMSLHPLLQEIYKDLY
T2 sequence (P19793 whole entry): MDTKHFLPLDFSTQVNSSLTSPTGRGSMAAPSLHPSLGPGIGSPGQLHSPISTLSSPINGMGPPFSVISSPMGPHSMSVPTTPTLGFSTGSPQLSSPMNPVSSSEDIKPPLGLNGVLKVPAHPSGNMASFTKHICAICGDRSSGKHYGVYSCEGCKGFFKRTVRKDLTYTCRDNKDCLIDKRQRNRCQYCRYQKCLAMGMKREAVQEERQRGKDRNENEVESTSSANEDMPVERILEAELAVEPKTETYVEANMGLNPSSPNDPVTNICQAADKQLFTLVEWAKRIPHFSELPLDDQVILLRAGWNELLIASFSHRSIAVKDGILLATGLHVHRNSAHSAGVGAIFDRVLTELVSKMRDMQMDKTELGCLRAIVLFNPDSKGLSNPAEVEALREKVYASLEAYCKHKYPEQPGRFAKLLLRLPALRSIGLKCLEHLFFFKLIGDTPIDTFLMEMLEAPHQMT
The series is described as follows: Agonist activity at human CMV-fused […]/RXRalpha (unknown origin) expressed in African green monkey CV1 cells transfected with luciferase plasmid measured after 24 hrs by luciferase reporter gene assay. It counts as cell-based, CV-1. The method in brief:
as §2

A short description of series [9]: Solubility of the compound in FaSSIF. It counts as physicochemical.
The subject of series [10] is Rattus norvegicus. The series is described as follows: Hypoglycemic activity in Zucker fatty diabetes mellitus rat model assessed as increase in insulin levels in plasma at 0.03 to 1 mg/kg, po administered for 21 days and measured at 10 to 60 mins post glucose challenge on day 1 by OGTT. It counts as functional, organism-based. The note with it: dose 0.03-1 mg/kg, time 21.0 day.

The nature of series [11]: Metabolic stability in mouse liver microsomes assessed as compound hydrolysis incubated for 30 mins by LC-MS/MS analysis. It counts as ADME, Microsome. The settings on record: read-out: Drug degradation. The method in brief:
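Incubated 30 min with mouse or human liver microsomes. Stability reported as % metabolized.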

A short description of series [12]: Aqueous solubility of the compound at pH 7.4. Format: physicochemical. The note with it: buffer.
Series [13] is described as follows: Drug metabolism in mouse hepatocytes assessed as glucuronidation by LC-MS/MS analysis. It counts as ADME, cell-based, Hepatocyte.
Series [14] relates to Mus musculus. The series is described as follows: Hypoglycemic activity in Balb/c mouse assessed as increase in insulin secretion at 0.03 to 3 mg/kg, po administered 60 mins prior to glucose challenge and measured at 3 to 7 mins by IPGTT. The settings on record: dose 0.03-3 mg/kg. Format: functional, organism-based.
Series [15] is described as follows: Drug metabolism in rat hepatocytes assessed as glucuronidation by LC-MS/MS analysis. It counts as ADME, cell-based, Hepatocyte.
Series [16] is described as follows: Lipophilicity, logP of compound. It counts as physicochemical. The note with it: octanol/water.
The target in series [17] is Voltage-gated inwardly rectifying potassium channel KCNH2 (Homo sapiens, UniProt Q12809). The series can be described thus: Inhibition of human ERG at 10 to 100 uM. The settings on record: dose 10-100 µM.
The target of series [18] is T3, Peroxisome proliferator-activated receptor alpha (Homo sapiens, UniProt Q07869).
T3 sequence (Q07869 whole entry): T1 sequence (whole entry)
The series is described as follows: Agonist activity at human Gal4-fused PPARalpha LBD expressed in African green monkey CV1 cells cotransfected with pRL-SV40 plasmid measured after 24 hrs by luciferase reporter gene assay. Format: cell-based, CV-1. Summed up: as §1

Chain of Voltage-gated inwardly rectifying potassium channel KCNH2 (Q12809 whole entry): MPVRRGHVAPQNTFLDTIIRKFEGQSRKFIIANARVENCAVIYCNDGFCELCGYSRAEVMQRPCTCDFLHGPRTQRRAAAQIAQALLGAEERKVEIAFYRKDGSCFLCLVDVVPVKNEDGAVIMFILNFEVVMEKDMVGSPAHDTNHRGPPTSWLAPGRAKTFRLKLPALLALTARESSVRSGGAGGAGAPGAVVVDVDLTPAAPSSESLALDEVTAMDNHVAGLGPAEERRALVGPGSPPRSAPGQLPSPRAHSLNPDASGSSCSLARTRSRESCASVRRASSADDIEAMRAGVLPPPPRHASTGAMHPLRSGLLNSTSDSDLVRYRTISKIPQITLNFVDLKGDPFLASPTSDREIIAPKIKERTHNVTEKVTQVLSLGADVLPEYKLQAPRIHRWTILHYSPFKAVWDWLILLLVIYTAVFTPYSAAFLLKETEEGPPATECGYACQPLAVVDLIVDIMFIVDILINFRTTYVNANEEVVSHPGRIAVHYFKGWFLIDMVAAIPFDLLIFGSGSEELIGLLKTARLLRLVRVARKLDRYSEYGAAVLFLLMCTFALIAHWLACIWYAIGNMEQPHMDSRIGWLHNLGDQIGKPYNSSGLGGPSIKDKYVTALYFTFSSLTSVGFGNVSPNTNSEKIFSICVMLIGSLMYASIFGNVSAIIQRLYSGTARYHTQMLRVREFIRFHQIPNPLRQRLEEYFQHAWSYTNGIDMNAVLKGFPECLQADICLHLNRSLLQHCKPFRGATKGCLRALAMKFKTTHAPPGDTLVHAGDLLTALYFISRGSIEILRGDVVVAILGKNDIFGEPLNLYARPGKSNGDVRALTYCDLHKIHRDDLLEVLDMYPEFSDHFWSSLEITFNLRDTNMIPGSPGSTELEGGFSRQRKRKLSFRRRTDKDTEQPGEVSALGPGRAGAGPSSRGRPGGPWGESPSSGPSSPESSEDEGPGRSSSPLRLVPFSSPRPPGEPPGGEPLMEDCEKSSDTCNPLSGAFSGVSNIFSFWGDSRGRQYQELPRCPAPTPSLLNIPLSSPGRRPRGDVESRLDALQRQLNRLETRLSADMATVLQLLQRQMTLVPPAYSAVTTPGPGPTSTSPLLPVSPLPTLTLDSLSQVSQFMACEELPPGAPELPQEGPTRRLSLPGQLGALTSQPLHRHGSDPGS

`CC#C[C@@H](CC(=O)O)c1ccc(OCc2ccc(CN3CCCc4cccc(OC)c43)s2)cc1`: the result in [1], in series [10] and in series [14] was Active. Also, the figures for the Emax in series [2] and in [7] were 4% and 8%, respectively. For the same compound, the CLH in [3] was 0.0048 h⁻¹; in [4] it was 0.022 h⁻¹; in [5], under 0.05 h⁻¹. Moreover, the Drug metabolism entry in series [6], in series [13] and in series [15] was “Metabolite_Detected” throughout. Also, the pEC50 in series [8] and in series [18] was under 5.00 throughout. Besides, the solubility in series [9] is 35 µg/mL (≈ 73.6 µM); in [12], over 100 µM. Moreover, the metabolised at 0.5 h in series [11] came to 38%. In [16], this compound came in with a logP of 5.2. Besides, the “inhibition (INH)” value in [17] is “Not Active”.

Turning to `CC#C[C@@H](CC(=O)O)c1ccc(OCc2ccc(CN3CCC4(CCc5ccccc54)CC3)s2)cc1`, the result in series [1], in [10] and in series [14] was Active. Moreover, the Emax in series [2] is 4%; in [7], 15%. For the same compound, the CLH in [3] came out at 0.109 h⁻¹; in series [4], 0.288 h⁻¹; in series [5] it was 0.1 h⁻¹. In addition, the Drug metabolism entry in series [6], in series [13] and in series [15] was “Metabolite_Detected” in each case. Moreover, the pEC50 in [8] and in [18] was under 5.00 throughout. For the same compound, the solubility in series [9] came out at 6 µg/mL (≈ 12 µM); in [12] it was 89 µM (≈ 44.5 µg/mL). For the same compound, the metabolised at 0.5 h in series [11] was 98%. The compound further came in with a logP in series [16] of 5. For the same compound, the “inhibition (INH)” value in series [17] is listed as “Not Active”.

Regarding `CC#C[C@@H](CC(=O)O)c1ccc(OCc2ccc(CN3CCC4(C=Cc5ccccc54)CC3)s2)cc1`, the Drug metabolism entry in series [6] and in series [15] was “Metabolite_Detected” each time.

For `CC#C[C@@H](CC(=O)O)c1ccc(OCc2ccc(CN3CCC4(C=Cc5ccccc54)CC3)cc2)cc1` [LY2881835], the outcome in [1], in [10] and in [14] was Active. The Emax in series [2] worked out at 4%; in series [7], 7%. Also, the CLH amounted to 0.033 h⁻¹ in series [3], 0.131 h⁻¹ in series [4] and 0.09 h⁻¹ in series [5]. Also, the Drug metabolism result in series [6], in series [13] and in [15] was “Metabolite_Detected” each time. Moreover, the pEC50 in series [8] and in [18] was under 5.00 each time. Moreover, the solubility in [9] turned out to be 7 µg/mL (≈ 14.2 µM); in series [12], 61 µM (≈ 30 µg/mL). Besides, the metabolised at 0.5 h in series [11] is 79%. Moreover, in [16], the logP was 4.9. In addition, the “inhibition (INH)” value in series [17] is recorded as “Not Active”.
